ChEMBL document CHEMBL1130321, “Synthesis and in vitro activity of 3 beta-substituted-3 alpha-hydroxypregnan-20-ones: allosteric modulators of the GABAA receptor” (J Med Chem, 1997)

How the values were obtained:
[1] = target: GABA-A receptor; anion channel; assay: Ability to allosterically modulate the binding of [35S]TBPS to gamma-aminobutyric-acid A receptor in rat brain cortical P2 membranes.; format: cell membranes, Membrane
In short: (§1)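 Rat cortical P2 membranes washed in 200 mM NaCl/50 mM Na-K phosphate pH 7.4. Incubated with 2 nM [35S]TBPS, 5 µM GABA and compound at nine concentrations from 1 nM to 10 µM final (DMSO 0.5% final), 90 min at room temperature. Nonspecific binding was defined with 2 µM unlabeled TBPS. Read-out was filtration and scintillation counting. IC50 and Imax came from partial or full inhibition fits chosen by F-test. Values are mean ± SEM of 3-9 experiments.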

Rattus norvegicus [2] = species on record: Rattus norvegicus; assay: Percent of maximal extent of inhibition was calculated by fitting [35S]TBPS inhibition data to a sigmoid function (rat brain cortical P2 membranes).; format: functional; in short: as §1
[3] = target: T1, GABA-A receptor; alpha-1/beta-2/gamma-2 (Homo sapiens) (UniProt P14867+P47870+P18507); assay: Efficacy as fractional response (FR) relative to GABA maximal current elicited in Xenopus oocytes; format: functional, cell-based; conditions: Oocyte
In short: (§2)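 Xenopus oocytes were injected with human α1, β2 and γ2L cRNAs at 1:1:1, ~1 ng each. Two-electrode voltage clamp was done in frog Ringer (HEPES 5 mM, pH 7.4). Currents were scaled to the maximum elicited by 3 mM GABA. Steroid was applied in increasing concentrations to a fixed GABA response of ~0.05 fractional current, with DMSO 0.3% final. Data were fitted to a four-parameter logistic and given as mean ± SEM.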

[4] = target: T2, GABA-A receptor; alpha-1/beta-2/gamma-2 (Homo sapiens, UniProt P14867+P18507+P47870); assay: Potentiation of GABA-activated currents in Xenopus oocytes expressing cloned human alpha-1-beta-2-gamma-2L subunits of GABA-A receptor; format: functional, cell-based, Oocyte; in short: as §2
T2 sequence (P14867 whole entry): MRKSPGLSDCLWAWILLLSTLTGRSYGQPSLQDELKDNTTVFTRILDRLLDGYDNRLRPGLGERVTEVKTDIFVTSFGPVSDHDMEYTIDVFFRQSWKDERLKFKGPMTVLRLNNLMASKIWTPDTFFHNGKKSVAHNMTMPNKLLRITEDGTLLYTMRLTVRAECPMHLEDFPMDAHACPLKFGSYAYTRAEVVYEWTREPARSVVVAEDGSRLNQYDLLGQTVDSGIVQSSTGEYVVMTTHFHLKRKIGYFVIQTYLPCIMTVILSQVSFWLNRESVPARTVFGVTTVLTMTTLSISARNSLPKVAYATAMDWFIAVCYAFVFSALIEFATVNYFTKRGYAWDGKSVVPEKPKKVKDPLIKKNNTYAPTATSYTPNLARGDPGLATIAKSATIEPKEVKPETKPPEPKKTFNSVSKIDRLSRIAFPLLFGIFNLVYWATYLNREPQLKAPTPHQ
T2 sequence (P47870 whole entry): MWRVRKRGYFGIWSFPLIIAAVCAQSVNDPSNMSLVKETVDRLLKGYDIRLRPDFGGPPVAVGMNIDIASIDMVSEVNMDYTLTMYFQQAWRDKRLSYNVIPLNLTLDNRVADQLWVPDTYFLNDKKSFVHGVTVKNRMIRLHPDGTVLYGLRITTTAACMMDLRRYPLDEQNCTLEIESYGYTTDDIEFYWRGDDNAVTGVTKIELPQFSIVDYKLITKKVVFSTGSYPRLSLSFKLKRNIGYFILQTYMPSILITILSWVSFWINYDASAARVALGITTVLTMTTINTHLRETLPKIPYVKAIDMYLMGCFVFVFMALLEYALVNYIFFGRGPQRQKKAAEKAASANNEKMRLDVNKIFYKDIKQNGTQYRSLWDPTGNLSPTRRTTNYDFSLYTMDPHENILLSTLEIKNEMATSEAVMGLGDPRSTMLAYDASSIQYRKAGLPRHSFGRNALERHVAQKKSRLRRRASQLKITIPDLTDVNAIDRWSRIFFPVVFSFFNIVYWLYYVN
T2 sequence (P18507 whole entry): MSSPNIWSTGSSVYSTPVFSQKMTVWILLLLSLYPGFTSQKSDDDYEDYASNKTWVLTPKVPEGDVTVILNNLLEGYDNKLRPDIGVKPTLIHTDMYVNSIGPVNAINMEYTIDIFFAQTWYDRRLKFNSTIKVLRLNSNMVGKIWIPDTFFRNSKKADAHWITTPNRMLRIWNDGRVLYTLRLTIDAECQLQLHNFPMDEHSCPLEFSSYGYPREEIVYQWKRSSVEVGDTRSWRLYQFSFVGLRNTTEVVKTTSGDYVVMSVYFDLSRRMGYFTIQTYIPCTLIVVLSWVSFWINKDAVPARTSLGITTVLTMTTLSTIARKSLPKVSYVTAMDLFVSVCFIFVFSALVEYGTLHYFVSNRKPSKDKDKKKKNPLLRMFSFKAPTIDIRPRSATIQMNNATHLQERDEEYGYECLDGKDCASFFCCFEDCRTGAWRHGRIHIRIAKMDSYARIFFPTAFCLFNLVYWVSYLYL

[5] = target: T1, GABA-A receptor; alpha-1/beta-2/gamma-2 (Homo sapiens); assay: Hill value, slope calculated from GABA-current potentiation in Xenopus oocytes; format: functional, cell-based; conditions: Oocyte
In short: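 Xenopus oocytes injected 1:1:1 with human α1, β2, γ2L cRNAs (~1 ng each per cell); two-electrode voltage clamp in frog Ringer (NaCl 115, KCl 2, CaCl2 1.8, HEPES 5 mM, pH 7.4). Steroid DMSO stocks diluted […] (DMSO 0.3% final). Increasing steroid applied on a GABA response set to ~5% of the 3 mM GABA maximum. Data fit to a four-parameter logistic; mean ± SEM.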

Rattus norvegicus [6] = species on record: Rattus norvegicus; assay: Percent of maximal extent of inhibition was calculated by fitting [35S]TBPS inhibition data to a sigmoid function (rat brain cortical P2 membranes) at 10 uM concentration; format: functional
In short: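 Rat cortical P2 membranes washed in 200 mM NaCl/50 mM Na-K phosphate, pH 7.4. Incubated 90 min at room temperature with 2 nM [35S]TBPS, 5 μM GABA and steroid in DMSO (0.5% final). Nonspecific binding defined with 2 μM unlabeled TBPS. Filtration, scintillation counting. Partial or full inhibition model chosen by F-test.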

[7] = target: GABA-A receptor; anion channel; assay: Allosteric modulation of [35S]TBPS binding to Gamma-aminobutyric acid A receptor in rat brain cortical P2 membranes (inhibits binding with two components); format: cell membranes, Membrane; in short: as §1

CC(=O)[C@H]1CC[C@H]2[C@@H]3CC[C@H]4C[C@](C)(O)CC[C@]4(C)[C@H]3CC[C@]12C [GANAXOLONE]
IC50 [1]: 0.08 µM | Imax (Rattus norvegicus [2]): 94% | Efficacy [3]: 0.8 | EC50 [4]: 0.26 µM

CC(=O)[C@H]1CC[C@H]2[C@@H]3CC[C@H]4C[C@@](O)(CC#N)CC[C@]4(C)[C@H]3CC[C@]12C
IC50 [1]: 0.614 µM | Hill coefficient [5]: 1 | Imax (Rattus norvegicus [2]): 38%

CSC[C@@]1(O)CC[C@@]2(C)[C@@H](CC[C@@H]3[C@@H]2CC[C@]2(C)[C@@H](C(C)=O)CC[C@@H]32)C1
IC50 [1]: > 10 µM | Imax (Rattus norvegicus [6]): 46%

CC(=O)[C@H]1CC[C@H]2[C@@H]3CC[C@H]4C[C@@](O)(CN=[N+]=[N-])CC[C@]4(C)[C@H]3CC[C@]12C
IC50 [1]: 0.027 µM | Imax (Rattus norvegicus [2]): 99% | Efficacy [3]: 0.8 | EC50 [4]: 0.15 µM

CC(=O)[C@H]1CC[C@H]2[C@@H]3CC[C@H]4C[C@@](O)(C(F)(F)F)CC[C@]4(C)[C@H]3CC[C@]12C
IC50 [1]: 0.266 µM | Imax (Rattus norvegicus [2]): 44% | Efficacy [3]: 0.3 | EC50 [4]: 0.39 µM

CCCC(C)C1(CC)C(=O)NC(=O)NC1=O (stereo not drawn)
Hill coefficient [5]: 1 | Imax (Rattus norvegicus [2]): 100%

CC(=O)[C@H]1CC[C@H]2[C@@H]3CC[C@H]4C[C@H](O)CC[C@]4(C)[C@H]3CC[C@]12C [BREXANOLONE]
IC50 [1]: 0.051 µM | Imax (Rattus norvegicus [2]): 95% | Efficacy [3]: 0.91 | EC50 [4]: 0.16 µM

CC(=O)[C@H]1CC[C@H]2[C@@H]3CC[C@H]4C[C@@](O)(CO)CC[C@]4(C)[C@H]3CC[C@]12C
IC50 [1]: 2.13 µM | Imax (Rattus norvegicus [2]): 101% | EC50 [4]: ~20 µM

CC(=O)[C@H]1CC[C@H]2[C@@H]3CC[C@H]4C[C@@](O)(COCc5ccccc5)CC[C@]4(C)[C@H]3CC[C@]12C
IC50 [1]: 0.376 µM | Hill coefficient [5]: 1.6 | Imax (Rattus norvegicus [2]): 57%

CC(=O)[C@H]1CC[C@H]2[C@@H]3CC[C@@H]4C[C@H](O)CC[C@]4(C)[C@H]3CC[C@]12C [ELTANOLONE]
Imax (Rattus norvegicus [2]): 65% | IC50 [7]: 0.044 µM

CC(=O)[C@H]1CC[C@H]2[C@@H]3CC[C@H]4C[C@@](O)(CN(C)C)CC[C@]4(C)[C@H]3CC[C@]12C
IC50 [1]: > 10 µM | Imax (Rattus norvegicus [2]): 0% | EC50 [4]: > 50 µM

C=C=CC[C@@]1(O)CC[C@@]2(C)[C@@H](CC[C@@H]3[C@@H]2CC[C@]2(C)[C@@H](C(C)=O)CC[C@@H]32)C1
IC50 [1]: 0.365 µM | Imax (Rattus norvegicus [2]): 57%

CC(=O)[C@H]1CC[C@H]2[C@@H]3CC[C@H]4C[C@@](O)(CBr)CC[C@]4(C)[C@H]3CC[C@]12C
IC50 [1]: 0.224 µM | Imax (Rattus norvegicus [2]): 44%
